Compound activity as filed in PubChem BioAssay.
SIRT5 inh: inhibitors of human sirtuin-5 desuccinylase. Q9NXA8. Purified SirT5, succinyl-peptide AMC, trypsin-coupled fluorescence. inhibition, % at 15 µM. 330,000 compounds, 1.1% hits; in the data active = inhibition above about 15%; inconclusive = no clear call, values can overlap the other calls
E-selectin induc: induces E-selectin expression in human endothelial cells. P16581. HUVEC E-selectin immunofluorescence imaging; normalized: neutral wells 0, TNF-alpha wells 100. activation, % at 7.58 µM. 260,000 compounds, 0.37% hits;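 active = mean E-selectin-positive cell signal at least 10% of the positive control, reached in at least 60% of replicates, without over 20% cell loss; inconclusive = no rule given, readout overlaps actives, possibly toxicity-flagged; inactive = the rest, including those meeting only one limit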
Target sequence (P16581 whole entry, looked up): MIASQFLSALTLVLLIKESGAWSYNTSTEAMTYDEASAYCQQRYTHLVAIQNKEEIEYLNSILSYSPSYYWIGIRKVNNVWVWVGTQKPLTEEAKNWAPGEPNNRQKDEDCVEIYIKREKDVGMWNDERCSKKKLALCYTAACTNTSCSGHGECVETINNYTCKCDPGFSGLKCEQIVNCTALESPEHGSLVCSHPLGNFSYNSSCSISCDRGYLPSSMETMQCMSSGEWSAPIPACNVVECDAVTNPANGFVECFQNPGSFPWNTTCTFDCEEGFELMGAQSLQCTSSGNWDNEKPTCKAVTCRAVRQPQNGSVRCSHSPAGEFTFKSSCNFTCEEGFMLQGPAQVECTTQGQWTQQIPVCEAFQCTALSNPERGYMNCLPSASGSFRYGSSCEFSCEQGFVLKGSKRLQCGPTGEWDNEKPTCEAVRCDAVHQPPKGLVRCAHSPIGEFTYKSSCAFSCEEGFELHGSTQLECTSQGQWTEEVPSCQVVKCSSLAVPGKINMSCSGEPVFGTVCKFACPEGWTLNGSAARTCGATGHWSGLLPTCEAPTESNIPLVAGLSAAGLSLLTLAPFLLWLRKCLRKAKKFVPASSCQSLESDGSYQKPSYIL
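Test system: HUVEC | Signal: Immunofluorescence imaging | Read-out: Percent E-selectin-positive cells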
DENV2 CPE: protects cells from dengue virus 2 cytopathic effect | DENV2-infected cells, cytopathic effect rescue, plate reader | CPE inhibition, % at 9.99 µM | 350,000 compounds, 1.7% hits | AID 651640; in the data active = CPE inhibition above about 20%, passing the limit was not always enough; inconclusive = no clear call, values can overlap the other calls; tested in BHK-21 cells;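 also: 0% = median of neutral control wells and 100% = median of positive control wells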
* hit, by the source's call; ? = inconclusive; . = no result shown; ! = not active in a repeat. In the library only some 2.8% were active in any assay of this set; here they are far more common.

SMILES	SIRT5 inh	E-selectin induc	DENV2 CPE
C[C@H](CO)N1C[C@H](C)[C@H](CN(C)S(=O)(=O)c2ccccc2)Oc2ccc(NC(=O)Nc3cccc4ccccc34)cc2C1=O	4	0	-5
C[C@@H]1CCCCO[C@H](CN(C)S(=O)(=O)c2cn(C)cn2)[C@H](C)CN([C@@H](C)CO)C(=O)c2cc(NC(=O)c3ccncc3)ccc2O1	8	0	4
O=S(Cc1ccc(Br)cc1)Cc1nnc(SCc2ccc(Br)cc2)n1-c1ccccc1 (stereo not drawn)	2	0	4
Cc1ccc(Cc2c(-c3ccc(C)cc3)nc3ccc(Cl)cn23)cc1	2	0	25*
COc1ccc(S(=O)(=O)Nc2ccc3c(c2)C(=O)N([C@@H](C)CO)C[C@H](C)[C@H](CN(C)S(=O)(=O)c2ccc(Cl)cc2)OCCCC[C@H](C)O3)cc1	-1	0	25*
Cc1ccc(-c2ccc([C@@H]3[C@@H](CO)N4CCCCN(S(=O)(=O)c5cccc(C)c5)C[C@@H]34)cc2)cc1	17*	.	1
CC(C)c1ccc(NC(=O)C(c2ccc3c(c2)OCO3)N2CCN(C(=O)c3ccco3)CC2)cc1 (stereo not drawn)	0	.	.
O=C(C[C@H]1CC[C@H]2[C@@H](COC[C@@H](O)CN2Cc2cccc(C(F)(F)F)c2)O1)NCc1ccc(F)cc1	2	1	111*
CC(C)NC(=O)Nc1cccc2c1O[C@@H](CN(C)Cc1ccc(Cl)c(Cl)c1)[C@H](C)CN([C@H](C)CO)C2=O	-4	12	1
O=C1c2ccccc2C(=O)N1Cc1ccccn1	-6	.	1
C[C@H]1CN([C@@H](C)CO)S(=O)(=O)c2ccc(Br)cc2O[C@H]1CN(C)Cc1ccc(F)cc1	-6	0	41*!
C=CC[C@@H](CC(=O)N(CCO)Cc1ccccc1)C(=O)N[C@H](COC(=O)[C@@H](CC=C)CC(=O)OC(C)(C)C)c1ccccc1	20*	0	-11
COC(=O)C[C@@H]1C=C[C@H](NC(=O)Nc2ccc(C(F)(F)F)cc2)[C@@H](CO)O1	1	0	-1
C[C@@H]1CCCCO[C@@H](CN(C)Cc2ccc(Cl)c(Cl)c2)[C@@H](C)CN([C@@H](C)CO)C(=O)c2cc(NC(=O)C3CCCCC3)ccc2O1	-2	0	3
CC(C)CC#Cc1ccc2c(c1)O[C@H](CN(C)C(=O)C1CCCCC1)[C@H](C)CN([C@@H](C)CO)S2(=O)=O	22*	-1	7
CCN(C[C@H]1N[C@@](Cc2ccccc2)(C(=O)OC)[C@H]2C(=O)N(Cc3ccccc3)C(=O)[C@@H]12)C(=O)NC(C)C	1	0	8
CO[C@@H]1CN(C)C(=O)c2cc(NC(=O)NC3CCCCC3)ccc2OC[C@H](C)NC[C@@H]1C	1	0	-15
O=C(C1CCCC1)N1CCCCN2[C@H](CO)[C@@H](c3ccc(C#CC4CC4)cc3)[C@H]2C1	3	.	3
COc1ccccc1C#Cc1cnc2c(c1)C(=O)N([C@@H](C)CO)C[C@H](C)[C@@H](CN(C)C(=O)c1ccc3c(c1)OCO3)O2	3	0	1
Cc1cc2cc(CNC(=O)c3ccc(S(=O)(=O)N4CCCCC4)cc3)ccc2n1C	-1	82*	-12
Cc1noc(C)c1NC(=O)N(C)C[C@@H]1OCCCC[C@@H](C)Oc2ccc(NC(=O)C3CCCCC3)cc2C(=O)N([C@@H](C)CO)C[C@@H]1C	0	0	25*
COc1ccc(S(=O)(=O)N2CCOCC2)cc1C(=O)Nc1ccc(N2CCCCCC2)cc1	-1	.	14
C[C@@H]1CN([C@H](C)CO)C(=O)c2cc(C#CCN(C)C)cnc2O[C@H]1CN(C)C	6	0	-1
Cc1ccc(S(=O)(=O)N[C@@H]2CC[C@@H](CCn3cc(C(C)C)nn3)O[C@@H]2CO)cc1	4	-1	-7
CN(C)C(=O)C[C@H]1CC[C@@H]2[C@H](COc3ccc(NC(=O)c4cnccn4)cc3C(=O)N2C)O1	0	0	-6
SMILES	SIRT5 inh	E-selectin induc	DENV2 CPE
C[C@@H]1CN([C@H](C)CO)C(=O)Cc2cc(NS(=O)(=O)c3ccccc3)ccc2O[C@@H]1CN(C)Cc1ccc(-c2ccccc2)cc1	12	0	56*
CNC[C@@H]1OCCCC[C@H](C)Oc2ccc(NS(=O)(=O)c3c(C)noc3C)cc2C(=O)N([C@@H](C)CO)C[C@H]1C	.	0	123*
Cc1noc(C)c1NC(=O)N(C)C[C@@H]1Oc2ncc(C#CC3CCCC3)cc2C(=O)N([C@@H](C)CO)C[C@H]1C	-2	9	14
CCCC(=O)N1C[C@@H]2[C@H](c3ccccc31)[C@@H](CO)N2C(=O)Nc1ccccc1	7	1	-3
C[C@H]1CN([C@@H](C)CO)C(=O)c2cc(NS(=O)(=O)c3ccccc3)ccc2O[C@@H]1CN(C)C(=O)Nc1cccc2ccccc12	-1	1	-2
C[C@H](O)C#Cc1cnc2c(c1)C(=O)N([C@@H](C)CO)C[C@H](C)[C@H](CN(C)Cc1cccc(F)c1)O2	-1	0	1
COC(=O)C1=C[C@@H](C(=O)OC)[C@@H]2C3=C(C(=O)[C@@]2(C)NC(=O)c2ccccc2)[C@H](C)C(C(=O)OC)=C(C(=O)OC)[C@@H]3C1	-3	0	24*
C[C@@H]1CCCCO[C@H](CN(C)Cc2ccc(C(=O)O)cc2)[C@H](C)CN([C@@H](C)CO)C(=O)c2cc(NC(=O)NC3CCCCC3)ccc2O1	1	0	1
O=C(Cc1ccccn1)NCC[C@H]1CC[C@@H](NC(=O)CN2CCOCC2)[C@H](CO)O1	2	0	1
